Test results from ChEMBL document CHEMBL4270599, “Synthesis of a 3'-C-ethynyl-β-d-ribofuranose purine nucleoside library: Discovery of C7-deazapurine analogs as potent antiproliferative nucleosides” (Eur J Med Chem, 2018).
pIC50: −log10 of the molar value.

What was measured:
T47D [1] = test: Cytotoxicity against human T47D cells after 48 hrs by SRB assay; format: functional; conditions: for GI50: read-out: GI50
LOX IMVI = test: Growth inhibition of human LOXIMVI cells assessed as cell growth at 10^-8 M incubated for 48 hrs by sulforhodamine B assay relative to control; format: functional; conditions: read-out: Activity
HMEC-1 = test: Antiproliferative activity against HMEC1 cells after 4 days by Coulter counter method; format: cell-based; conditions: Homo sapiens, HMEC-1, 96 h
Method in brief: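 Primary HUVEC, primary HMVEC-d and the HMEC-1 line seeded at 20,000 cells/well in gelatin-coated plates in EC growth medium (EGM2). After overnight incubation, 5-fold compound dilutions added. Cells proliferated four days with compound, then trypsinized and counted by Coulter counter to derive IC₅₀.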

SK-MEL-2 = test: Cytotoxicity against human SK-MEL-2 cells after 48 hrs by SRB assay; format: functional; conditions: SK-MEL-2, 48 h; for GI50: read-out: GI50; for CC50: read-out: LC50 (the source's name); for TGI: read-out: TGI
UACC-257 = test: Growth inhibition of human UACC257 cells assessed as cell growth at 10^-6 M incubated for 48 hrs by sulforhodamine B assay relative to control; format: functional; conditions: UACC-257, 48 h, read-out: Activity
MOLT-4 = test: Growth inhibition of human MOLT4 cells assessed as cell growth at 10^-5 M incubated for 48 hrs by sulforhodamine B assay relative to control; format: functional; conditions: MOLT-4, 48 h, read-out: Activity
HOP-92 = test: Growth inhibition of human HOP92 cells assessed as cell growth at 10^-6 M incubated for 48 hrs by sulforhodamine B assay relative to control; format: functional; conditions: HOP-92, 48 h, read-out: Activity
MDA-MB-231 [2] = test: Growth inhibition of human MDA-MB-231 cells assessed as cell growth at 10^-7 M incubated for 48 hrs by sulforhodamine B assay relative to control; format: functional; conditions: MDA-MB-231, 48 h, read-out: Activity
T47D [3] = test: Growth inhibition of human T47D cells assessed as cell growth at 10^-7 M incubated for 48 hrs by sulforhodamine B assay relative to control; format: functional; conditions: read-out: Activity
Malme-3M = test: Cytotoxicity against human MALME-3M cells after 48 hrs by SRB assay; format: functional; conditions: for GI50: read-out: GI50; for CC50: read-out: LC50 (the source's name); for TGI: read-out: TGI
K562 [4] = test: Growth inhibition of human K562 cells assessed as cell growth at 10^-7 M incubated for 48 hrs by sulforhodamine B assay relative to control; format: functional; conditions: K562, 48 h, read-out: Activity
SF-295 = test: Cytotoxicity against human SF295 cells after 48 hrs by SRB assay; format: functional; conditions: SF-295, 48 h; for GI50: read-out: GI50; for CC50: read-out: LC50 (the source's name); for TGI: read-out: TGI
K562 [5] = test: Growth inhibition of human K562 cells assessed as cell growth at 10^-6 M incubated for 48 hrs by sulforhodamine B assay relative to control; format: functional; conditions: K562, 48 h, read-out: Activity
HCC 2998 [6] = test: Growth inhibition of human HCC2998 cells assessed as cell growth at 10^-7 M incubated for 48 hrs by sulforhodamine B assay relative to control; format: functional; conditions: HCC 2998, 48 h, read-out: Activity
NCI-H322M = test: Growth inhibition of human NCI-H322M cells assessed as cell growth at 10^-6 M incubated for 48 hrs by sulforhodamine B assay relative to control; format: functional; conditions: read-out: Activity
CCRF-CEM = test: Growth inhibition of human CCRF-CEM cells assessed as cell growth at 10^-4 M incubated for 48 hrs by sulforhodamine B assay relative to control; format: functional; conditions: read-out: Activity
A549 = test: Growth inhibition of human A549/ATCC cells assessed as cell growth at 10^-7 M incubated for 48 hrs by sulforhodamine B assay relative to control; format: functional; conditions: A549, 48 h, read-out: Activity
MDA-MB-231 [7] = test: Growth inhibition of human MDA-MB-231 cells assessed as cell growth at 10^-6 M incubated for 48 hrs by sulforhodamine B assay relative to control; format: functional; conditions: MDA-MB-231, 48 h, read-out: Activity
HeLa = test: Antiproliferative activity against human HeLa cells after 72 hrs by Coulter counter method; format: functional, cell-based
Method in brief: (§1)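 Cell count assay in 96-well microtiter plates; (5–7.5) × 10⁴ tumor cells per well plus test compound. Cells proliferated at 37 °C in humidified CO₂-controlled atmosphere, 48 h for murine leukemia L1210, 72 h for human lymphocytic CEM and cervix carcinoma HeLa. Counted by Coulter counter; IC₅₀ is the concentration that inhibits proliferation by 50%.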

SW-620 = test: Growth inhibition of human SW620 cells assessed as cell growth at 10^-8 M incubated for 48 hrs by sulforhodamine B assay relative to control; format: functional; conditions: SW-620, 48 h, read-out: Activity
NCI-H522 = test: Cytotoxicity against human NCI-H522 cells after 48 hrs by SRB assay; format: functional; conditions: NCI-H522, 48 h; for GI50: read-out: GI50; for TGI: read-out: TGI; for CC50: read-out: pLC50 (the source's name) (converted)
MDA-MB-435 = test: Growth inhibition of human MDA-MB-435 cells assessed as cell growth at 10^-5 M incubated for 48 hrs by sulforhodamine B assay relative to control; format: functional; conditions: MDA-MB-435, 48 h, read-out: Activity
HCC 2998 [8] = test: Cytotoxicity against human HCC2998 cells after 48 hrs by SRB assay; format: functional; conditions: HCC 2998, 48 h; for GI50: read-out: GI50; for TGI: read-out: TGI
L1210 = test: Antiproliferative activity against mouse L1210 cells after 48 hrs by Coulter counter method; format: functional, cell-based; conditions: L1210, 48 h; method in brief: as §1
SK-OV-3 = test: Growth inhibition of human SKOV3 cells assessed as cell growth at 10^-8 M incubated for 48 hrs by sulforhodamine B assay relative to control; format: functional; conditions: SK-OV-3, 48 h, read-out: Activity
NCI-H226 = test: Growth inhibition of human NCI-H226 cells assessed as cell growth at 10^-6 M incubated for 48 hrs by sulforhodamine B assay relative to control; format: functional; conditions: NCI-H226, 48 h, read-out: Activity
HL-60(TB) = test: Growth inhibition of human HL-60(TB) cells assessed as cell growth at 10^-5 M incubated for 48 hrs by sulforhodamine B assay relative to control; format: functional; conditions: HL-60, 48 h, read-out: Activity
NCI/ADR-RES = test: Growth inhibition of human NCI/ADR-RES cells assessed as cell growth at 10^-5 M incubated for 48 hrs by sulforhodamine B assay relative to control; format: functional; conditions: read-out: Activity
[9] = read-out: LC50 (the source's name)
[10] = read-out: pLC50 (the source's name) (converted)

| SMILES | GI50 (T47D [1]) [nM] | TGI (T47D [1]; read-out: TGI) [nM] | growth at 0.01 µM (LOX IMVI) [%] | pIC50 (HMEC-1) | GI50 (SK-MEL-2) [nM] | CC50 (SK-MEL-2) [nM] | TGI (SK-MEL-2) [nM] | growth at 1 µM (UACC-257) [%] | growth at 0.1 µM (MDA-MB-231 [2]) [%] | growth at 0.1 µM (T47D [3]) [%] | GI50 (Malme-3M) [nM] | CC50 (Malme-3M) [nM] | TGI (Malme-3M) [nM] | growth at 0.1 µM (K562 [4]) [%] | GI50 (SF-295) [nM] | CC50 (SF-295) [nM] | TGI (SF-295) [nM] | growth at 1 µM (K562 [5]) [%] | growth at 0.1 µM (HCC 2998 [6]) [%] | growth at 1 µM (NCI-H322M) [%] | other results |
| --- | --- | --- | --- | --- | --- | --- | --- | --- | --- | --- | --- | --- | --- | --- | --- | --- | --- | --- | --- | --- | --- |
| C#C[C@@]1(O)[C@@H](CO)O[C@@H](n2cc(Cl)c3c(N)ncnc32)[C@@H]1O | 33.6 to 98 | 428 to 559 | 70 to 84 | 8.46 | 83.5 to 146 | > 100000 | 268 to 481 | 12 to 29 | 60 to 71 | 31 to 50 | 223 to 262 | > 100000 | 858 to 11800 | 45 to 55 | 202 to 298 | > 100000 | 1900 to 3200 | 7 | 79 to 80 | 13 to 23 | CC50 (T47D [1]; [9]): > 100000 nM; growth at 10 µM (MOLT-4): 2%; growth at 1 µM (HOP-92): 27 to 31%; growth at 100 µM (CCRF-CEM): 2 to 5%; growth at 0.1 µM (A549): 61 to 77%; growth at 1 µM (MDA-MB-231 [7]): -4%; pIC50 (HeLa): 7.29; growth at 0.01 µM (SW-620): 88 to 91%; GI50 (NCI-H522): 81.6 to 134 nM; TGI (NCI-H522): 276 to 455 nM; CC50 (NCI-H522): > 100000 nM; growth at 10 µM (MDA-MB-435): -65%; GI50 (HCC 2998 [8]): 182 to 191 nM; CC50 (HCC 2998 [8]; [9]): > 100000 nM; TGI (HCC 2998 [8]): 501 to 565 nM; pIC50 (L1210): 7.85; growth at 0.01 µM (SK-OV-3): 84 to 94% |
| C#C[C@@]1(O)[C@@H](CO)O[C@@H](n2cc(Br)c3c(N)ncnc32)[C@@H]1O | 17.3 to 43.2 | 177 | 76 to 94 | 8.35 | 197 to 916 | 49500 to 100000 | 430 to 758 | 60 to 73 | 36 to 71 | 5 to 32 | 627 to 799 | 81900 to 82600 | 12200 to 14100 | 27 to 48 | 189 to 466 | > 100000 | 4120 to 13700 | 7 to 10 | 73 to 80 | 26 to 33 | CC50 (T47D [1]; [10]): > 100000 nM; TGI (T47D [1]; read-out: pTGI (converted)): 178 nM; growth at 1 µM (NCI-H226): 27 to 66%; growth at 100 µM (CCRF-CEM): 3 to 4%; growth at 0.1 µM (A549): 48 to 80%; growth at 1 µM (MDA-MB-231 [7]): 2 to 8%; pIC50 (HeLa): 7.03; growth at 0.01 µM (SW-620): 81 to 89%; GI50 (NCI-H522): 61.3 to 156 nM; TGI (NCI-H522): 332 to 593 nM; CC50 (NCI-H522): > 100000 nM; growth at 10 µM (HL-60(TB)): -51%; growth at 10 µM (NCI/ADR-RES): -9%; GI50 (HCC 2998 [8]): 169 to 240 nM; TGI (HCC 2998 [8]): 525 to 1250 nM; CC50 (HCC 2998 [8]; [10]): > 100000 nM; pIC50 (L1210): 7.55; growth at 0.01 µM (SK-OV-3): 91 to 93% |
